Our source for the Activity values is ChEMBL document CHEMBL4138133, “2,3-Dihydro-3β-methoxy Withaferin-A Protects Normal Cells against Stress: Molecular Evidence of Its Potent Cytoprotective Activity” (J Nat Prod, 2017).

Activity calls are given as the source filed them. No cut-off for these calls is given here.

The target in data set [1] is Mitogen-activated protein kinase 3 (Homo sapiens) (UniProt P27361). As to the kind of experiment: Induction of ERK1 phosphorylation at Thr202 residues in UV-irradiated human TIG3 cells using 50 mJ/cm2 of UV radiations followed by compound addition by immuno fluorescence staining based analysis. Put shortly: (§1)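 TIG-3 fibroblasts (DMEM, 10% FBS, 37 °C) stressed with H2O2 (500 μM, 2 h) or UV (50 mJ/cm2), then recovered in compound-supplemented medium. Cells fixed in chilled absolute methanol and immunostained for the marker. Images taken by fluorescence microscopy and staining intensity quantified. Triplicate experiments.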

For data set [2], the system named is TIG-3. As to the kind of experiment: Induction of oxidative stress against human TIG3 cells assessed as increase in CARF mRNA levels by RT-PCR analysis. It is filed as cell-based. Put shortly: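 Total RNA from treated TIG-3 cells; cDNA from 2 μg RNA; PCR 95 °C 10 min, 30 cycles (95 °C 45 s, 58 °C 1 min, 72 °C 45 s), 72 °C 10 min; products on 0.8% agarose, band densitometry; three independent experiments.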

The subject of data set [3] is TIG-3. As to the kind of experiment: Cytoprotective activity against H2O2-induced oxidative stress in human TIG3 cells assessed as decrease in protein disulfide isomerase expression level at 0.6 uM pretreated with H2O2 for 2 hrs followed by compound addition by immuno fluorescence staining based analysis. It is filed as functional, cell-based. Put shortly: as §1
Data set [4] has as its system TIG-3. As to the kind of experiment: Effect on mortalin expression level in human TIG3 cells at 0.3 to 3 uM by immuno fluorescence analysis. It is filed as ADME, cell-based. The settings on record: tig-3, 3 µM. Put shortly:
(§2)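 Methanol-fixed (chilled absolute methanol) TIG-3 fibroblasts treated with Wi-A or 3βmWi-A; immunofluorescence staining with antibodies, imaged by epifluorescence microscopy; signal quantitated from three independent experiments.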

The target in data set [5] is T1, MAP kinase p38 (Homo sapiens) (UniProt O15264+Q15759+Q16539+P53778). Description: Induction of p38 MAPK phosphorylation at Thr180/Tyr182 residues in H2O2 treated human TIG3 cells pretreated with H2O2 for 2 hrs followed by compound addition by immuno fluorescence staining based analysis. Put shortly:
as §1

The target in data set [6] is RAC-alpha serine/threonine-protein kinase (Homo sapiens) (UniProt P31749). Description: Induction of AKT-mediated beta-catenin expression level in H2O2 treated human TIG3 cells at 0.6 uM pretreated with H2O2 for 2 hrs followed by compound addition by immunoblot analysis. Put shortly: (§3)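 TIG-3 cells stressed with H2O2 (500 μM, 2 h), then recovered in medium containing 0.3 or 0.6 μM compound. Lysed in NP40 buffer; 10−20 μg protein immunoblotted for pAkt Ser473, p-p38 Thr180/Tyr182, p-p44/42 Thr202/Tyr204, β-catenin, survivin, Bcl-2 or full-length PARP-1. Triplicate experiments.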
On the technique in general: In western blotting, separated proteins are transferred to a membrane and probed.

The subject of data set [7] is TIG-3. Description: Cytotoxicity against human TIG3 cells assessed as induction of senescence at 70 to 72 population doubling at 0.5 uM. The class given is cell-based. The settings on record: tig-3, 0.5 µM.
For data set [8], the target named is Mitogen-activated protein kinase 1 (Homo sapiens) (UniProt P28482). As to the kind of experiment: Induction of ERK2 phosphorylation at Tyr204 residues in H2O2 treated human TIG3 cells pretreated with H2O2 for 2 hrs followed by compound addition by immuno fluorescence staining based analysis. Put shortly: as §1
For data set [9], the system named is TIG-3. As to the kind of experiment: Cytoprotective activity against etoposide-induced stress in human TIG3 cells assessed as increase in cell survival pretreated with etoposide for 24 hrs followed by compound addition measured after 2 days by crystal violet staining based assay. It is filed as functional.
The subject of data set [10] is TIG-3. As to the kind of experiment: Cytoprotective activity against H2O2-induced oxidative stress in human TIG3 cells assessed as increase in Bcl2 level at 0.6 uM pretreated with H2O2 for 2 hrs followed by compound addition by immunoblot analysis. It is filed as functional, cell-based. In outline:
as §3

Data set [11] has as its system TIG-3. Description: Cytotoxicity against human TIG3 cells assessed as induction of morphological changes at 0.3 to 1.5 uM after 48 hrs by phase contrast microscopy. The class given is cell-based. As to conditions: tig-3, 48 h. In outline: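 Phase-contrast microscopy of morphology of control and treated normal human TIG-3 fibroblasts.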
Data set [12] deals with TIG-3. As to the kind of experiment: Cytoprotective activity against doxorubicin-induced stress in human TIG3 cells assessed as increase in cell survival pretreated with doxorubicin for 24 hrs followed by compound addition measured after 2 days by crystal violet staining based assay. The class given is functional.
For data set [13], the target named is Kelch-like ECH-associated protein 1 (Homo sapiens, UniProt Q14145). Description: Activation of keap1 in human TIG3 cells assessed as Nrf2 nuclear accumulation at 0.6 uM by immuno staining analysis. The class given is cell-based. In outline: as §2
The target of data set [14] is T1, MAP kinase p38 (Homo sapiens). Description: Induction of p38 MAPK phosphorylation at Thr180/Tyr182 residues in UV-irradiated human TIG3 cells using 50 mJ/cm2 of UV radiations followed by compound addition by immuno fluorescence staining based analysis. In outline:
as §1

The target in data set [15] is Mitogen-activated protein kinase 1 (Homo sapiens) (UniProt P28482). As to the kind of experiment: Induction of ERK2 phosphorylation at Tyr204 residues in UV-irradiated human TIG3 cells using 50 mJ/cm2 of UV radiations followed by compound addition by immuno fluorescence staining based analysis. In outline: as §1
Data set [16] concerns TIG-3. Description: Induction of oxidative stress in human TIG3 cells assessed as increase in p53 expression level at 0.6 uM by immunoblot analysis. The settings on record: tig-3, 0.6 µM. The class given is cell-based. Put shortly:
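TIG-3 cells treated with compound, lysed in NP40 buffer (centrifuged 20 min, 4 °C); 10−20 μg protein immunoblotted for indicated proteins; band quantitation from three independent experiments, Student's t or Mann−Whitney test.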

Data set [17] concerns TIG-3. Description: Cytoprotective activity against UV irradiation-induced stress in human TIG3 cells assessed as decrease in p53 level irradiated with 50 mJ/cm2 of UV radiations followed by compound addition by immuno fluorescence staining based assay. It is filed as functional, cell-based.
Data set [18] relates to TIG-3. As to the kind of experiment: Cytoprotective activity against H2O2-induced oxidative stress in human TIG3 cells assessed as increase in cell survival at 3 uM pretreated with H2O2 for 2 hrs followed by compound addition measured after 72 hrs by crystal violet staining based assay. The class given is functional.
Data set [19] concerns TIG-3. As to the kind of experiment: Cytoprotective activity against H2O2-induced oxidative stress in human TIG3 cells assessed as decrease in phosphorylated ATM level at 0.6 uM pretreated with H2O2 for 2 hrs followed by compound addition by immuno fluorescence staining based analysis. It is filed as functional, cell-based. In outline:
as §1

For data set [20], the system named is TIG-3. Description: Cytotoxicity against human TIG3 cells assessed as reduction in cell viability at 1 to 10 uM after 72 hrs. The settings on record: tig-3, 72 h. The class given is cell-based. Put shortly:
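Normal fibroblasts in DMEM/10% FBS at 37 °C given 0.15 to 50 μM compound for 48 or 72 h; viability determined; triplicate, mean ± SEM.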

Chain of Mitogen-activated protein kinase 1 (Homo sapiens) (P28482 whole entry): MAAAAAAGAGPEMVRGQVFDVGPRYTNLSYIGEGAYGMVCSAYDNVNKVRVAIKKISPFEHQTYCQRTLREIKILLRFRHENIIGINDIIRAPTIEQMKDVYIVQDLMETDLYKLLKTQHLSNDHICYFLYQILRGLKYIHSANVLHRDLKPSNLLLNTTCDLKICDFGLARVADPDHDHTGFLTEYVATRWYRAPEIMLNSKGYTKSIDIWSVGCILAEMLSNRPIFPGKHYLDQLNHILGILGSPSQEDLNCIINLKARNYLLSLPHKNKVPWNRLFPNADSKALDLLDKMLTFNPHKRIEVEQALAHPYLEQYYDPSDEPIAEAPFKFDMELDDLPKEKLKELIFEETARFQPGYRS
Chain of RAC-alpha serine/threonine-protein kinase (Homo sapiens) (P31749 whole entry): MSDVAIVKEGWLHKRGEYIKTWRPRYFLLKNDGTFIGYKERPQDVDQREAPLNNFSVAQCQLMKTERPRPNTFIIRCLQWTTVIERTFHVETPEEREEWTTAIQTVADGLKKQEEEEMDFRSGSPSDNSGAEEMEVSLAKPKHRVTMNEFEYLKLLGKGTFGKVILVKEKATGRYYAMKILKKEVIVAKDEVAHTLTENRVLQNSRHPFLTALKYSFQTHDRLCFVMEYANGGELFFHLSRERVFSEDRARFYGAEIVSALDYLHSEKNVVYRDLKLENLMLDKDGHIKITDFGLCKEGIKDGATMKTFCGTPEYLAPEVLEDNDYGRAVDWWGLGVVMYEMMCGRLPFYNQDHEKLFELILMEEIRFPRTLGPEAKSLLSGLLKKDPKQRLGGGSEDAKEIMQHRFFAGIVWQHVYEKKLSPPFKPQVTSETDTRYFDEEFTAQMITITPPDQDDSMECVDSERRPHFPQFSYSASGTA
Chain of Mitogen-activated protein kinase 3 (Homo sapiens) (P27361 whole entry): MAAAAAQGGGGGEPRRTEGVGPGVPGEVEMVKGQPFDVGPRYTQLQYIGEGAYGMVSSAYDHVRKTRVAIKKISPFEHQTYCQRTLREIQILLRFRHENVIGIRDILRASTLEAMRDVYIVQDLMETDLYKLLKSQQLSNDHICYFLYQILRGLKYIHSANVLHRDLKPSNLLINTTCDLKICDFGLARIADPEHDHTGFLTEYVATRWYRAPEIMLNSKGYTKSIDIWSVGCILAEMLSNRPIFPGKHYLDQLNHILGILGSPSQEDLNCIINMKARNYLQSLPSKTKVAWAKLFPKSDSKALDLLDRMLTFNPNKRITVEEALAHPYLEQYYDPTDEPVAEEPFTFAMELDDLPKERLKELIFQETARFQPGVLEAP
Chain of Kelch-like ECH-associated protein 1 (Q14145 whole entry): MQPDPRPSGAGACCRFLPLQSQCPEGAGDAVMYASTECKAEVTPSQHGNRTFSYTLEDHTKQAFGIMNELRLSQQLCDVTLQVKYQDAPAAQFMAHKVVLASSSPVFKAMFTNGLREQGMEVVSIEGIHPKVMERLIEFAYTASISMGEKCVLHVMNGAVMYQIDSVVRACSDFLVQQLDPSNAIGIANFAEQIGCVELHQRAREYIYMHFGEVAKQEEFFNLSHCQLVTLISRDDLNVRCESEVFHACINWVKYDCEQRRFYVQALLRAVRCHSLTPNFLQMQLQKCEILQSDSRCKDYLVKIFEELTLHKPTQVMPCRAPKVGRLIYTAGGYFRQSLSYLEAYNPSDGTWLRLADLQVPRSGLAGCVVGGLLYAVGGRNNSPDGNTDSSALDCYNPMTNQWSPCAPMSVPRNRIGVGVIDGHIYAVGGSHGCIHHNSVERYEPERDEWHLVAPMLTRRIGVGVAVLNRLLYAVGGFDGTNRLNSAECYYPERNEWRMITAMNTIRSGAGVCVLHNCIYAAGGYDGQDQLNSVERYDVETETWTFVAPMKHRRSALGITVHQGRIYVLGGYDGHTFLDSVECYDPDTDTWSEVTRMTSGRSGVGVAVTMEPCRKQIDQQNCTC

Regarding `CO[C@H]1CC(=O)[C@]2(C)[C@H]3CC[C@]4(C)[C@@H]([C@H](C)[C@H]5CC(C)=C(CO)C(=O)O5)CC[C@H]4[C@@H]3C[C@H]3O[C@]32[C@H]1O`, the result (in data set [1]; with TIG-3 [3]; in data set [5]; in data set [6]; in [8]; in the data set with TIG-3 [10]) was Active. The result (in data set [14]; in data set [15]; with TIG-3 [17]; in the data set on TIG-3 [18]; in the data set on TIG-3 [19]) was Active. Moreover, the Activity entry in the data set with TIG-3 [2] was “Non-Toxic”; with TIG-3 [4] it was “Non-Toxic”; in the data set on TIG-3 [7], “Non-Toxic”; in the data set on TIG-3 [9], “Dose-dependent effect”; with TIG-3 [11] it was “Non-Toxic”; in the data set with TIG-3 [12], “Dose-dependent effect”. The values for the Activity result (in data set [13]; in the data set with TIG-3 [16]; in the data set on TIG-3 [20]) were “Not Active”, “Non-Toxic” and “Non-Toxic”, respectively.
